Compound activity deposited in PubChem BioAssay by SRMLSC.
HCT116 PTEN-null = suppresses growth of cells with PTEN deletion. HCT116 PTEN-null viability, CellTiter-Glo, 60 h; stronger effect = lower value. viability, % at 10 µM. 140,000 tested, 1.2% active. AID 827;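 active = viability at or below a set limit, 4 SD under the median of all tested compounds, cut at about 3.7% in these data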;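 note: PTEN knockout HCT116 line with beta catenin targeted HCT116 as companion control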
HUVEC prolif 384 = human endothelial cell proliferation inhibition; HUVEC proliferation, CellTiter-Glo luminescence, 72 h; stronger effect = lower value; 86,000 tested, 1.1% active; viability, % at 10 µM (by protocol);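 active = viability at or below 30%; inactive = viability above 30%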
bCat KO growth = beta-catenin-lacking colon tumor cell growth suppression. 140,000 tested, 1.5% active. HCT116 beta-catenin knockout viability, CellTiter-Glo, 60 h; stronger effect = lower value. viability, % at 10 µM;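 active = viability at or under a set limit, the compound median less 4 SD, cut at about 6% in these data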
H69AR growth 86K = blocks growth of human H69AR lung tumor cells | H69AR lung tumor viability, ATP luminescence, 72 h; stronger effect = lower value | viability, % at 10 µM | 85,000 tested, 6% active;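 active = viability at or below 40%; inactive = viability above 40%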;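 note: multidrug resistant small cell line overexpressing MRP-1 efflux transporter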
Fibroblast inh = blocks proliferation of human lung fibroblasts; LL 47 human lung fibroblast viability, ATP luminescence; stronger effect = lower value; viability, % at 10 µM; 85,000 tested, 1.1% active;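 active = viability at or below 50% in the single dose screen; inactive = viability above 50%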;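 note: compound exposure lasted 72 h before the ATP readout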
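material = human LL 47 lung fibroblast cells | dosing = compounds added from tenfold dosing solution, 0.1% DMSO final | timing = overnight cell rest, 72 h compound treatment at 37 °C | measured by = CellTiter-Glo luminescence measuring cellular ATP | evaluation = % viability versus median cells-only luminescence | control set = cell-only wells, no compound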
A number is an active result; – = inactive; · = no result given. Shown is part of a subset that was picked to be rich in hits.

SMILES	HCT116 PTEN-null	HUVEC prolif 384	bCat KO growth	H69AR growth 86K	Fibroblast inh
CCc1nc(Sc2nnnn2-c2ccccc2)c2c3c(sc2n1)CCCC3	3.1	·	4.9	·	·
CN1CCN(Cc2nc3ccccc3c(=O)n2Cc2nc(-c3ccc([N+](=O)[O-])cc3)cs2)CC1	0.5	·	0.8	·	·
C=CCn1c(SCC(=O)Nc2cc(C)on2)nc2sc3c(c2c1=O)CCCC3	–	·	–	·	·
Cc1cc(NC(=O)CSc2nc(C(C)C)nc3sc4c(c23)CCCC4)no1	–	–	–	5.6	18
COc1ccc(C2c3ccc4ccccc4c3Oc3ncn4nc(Cc5ccccc5)nc4c32)cc1OC (centres undefined)	–	·	–	·	·
CCOc1cc(C2Nc3cccc4cccc(c34)N2)ccc1O	–	–	–	36.1	–
CCOC(=O)CC(=O)CSc1nc2c(c(C)c1C#N)CCC2	–	–	–	12.1	–
COc1cccc(C2=CC(c3ccc(N(C)C)cc3)n3nnnc3N2)c1 (centres undefined)	–	–	–	15	–
Cc1cc(N2CCC(C)CC2)nc(-n2nc(C)cc2C)n1	–	–	–	1.7	–
CCN(CC)c1ccc(NC(=O)c2cc(Cl)ccc2OC)cc1	–	–	–	–	–
O=C(Nc1nnc(C2CC2)s1)C1Cc2ccccc2CN1S(=O)(=O)c1ccccc1F (centres undefined)	–	–	–	–	–
O=C(N/N=C/c1ccc([N+](=O)[O-])s1)c1ccncc1	2.5	·	2.5	·	·
Cc1ccc(S(=O)(=O)N2CCCCC2)cc1NS(=O)(=O)c1cccc(C(=O)O)c1	–	·	–	·	·
CCc1nnc(NC(=O)c2cccc(C(=O)Nc3nnc(CC)s3)n2)s1	2.2	3.7	5.0	3.7	4.8
O=C(c1ccc(Cl)cc1)N1CCC(O)(CSc2ccc(Cl)cc2Cl)CC1	–	·	–	·	·
Cc1ccc(-c2nnc(SCC(=O)Nc3ccccc3N3CCOCC3)o2)cc1	–	–	–	–	–
CNc1nc(SCc2ccc(C)cc2)nc2c1CCCC2	–	·	–	·	·
Cc1ccc([N+](=O)[O-])cc1NC(=O)CCCOc1ccccc1	–	·	–	·	·
COc1cc(Nc2ccc(C)cc2)c([N+](=O)[O-])nc1[N+](=O)[O-]	–	–	–	6.2	39
N#Cc1cn(Cc2cccc(Cl)c2)c2ccccc12	–	–	–	–	–
Cc1cc(NC(=O)CN2C(=O)NC3(CCCCC3C)C2=O)no1 (centres undefined)	–	·	–	·	·
CCCc1nnc(NC(=O)CCCN2C(=O)c3ccccc3C2=O)s1	–	–	–	–	–
COc1ccccc1C(=O)Oc1ccc2c(c1)O/C(=C\c1ccncc1)C2=O	–	·	–	·	·
CCn1c(CNC(=O)Cc2ccc(OC)cc2)nnc1SCC(=O)NC1CCCCC1	–	–	–	–	–
CCN1CCN(c2ncc(C(=O)Nc3cc(Cl)c(OC)cc3OC)c3ccccc23)CC1	–	17.8	–	22.9	–
SMILES	HCT116 PTEN-null	HUVEC prolif 384	bCat KO growth	H69AR growth 86K	Fibroblast inh
O=C(Nc1ncnc2sc3c(c12)CCC3)c1ccco1	–	–	–	–	–
Cc1cc2c3c(c1)C1(C(=O)N3C(C)(C)CC2C)C(C#N)=C(N)Oc2n[nH]c(C)c21 (centres undefined)	–	–	–	20	–
Cc1ccc2sc(NC(=O)CN3C(=O)CCC3=O)nc2c1C	–	–	–	–	–
Cc1nn2c(NCCCN(C)C)c3c(nc2c1-c1ccccc1)CCC3	1.7	–	2.4	6.6	10
COc1ccc(OCC(O)Cn2c(Br)nc3c2c(=O)[nH]c(=O)n3C)cc1 (centres undefined)	–	–	–	35	–
CN(C(=O)c1cccc(Nc2ccc(-c3ccc4c(c3)OCCO4)nn2)c1)C1CCCCC1	–	–	–	16.8	–
COc1ccc(CCNc2nnc(Sc3nnnn3-c3ccccc3)s2)cc1OC	–	–	–	29.0	–
O=C1CN(C(=O)c2ccccn2)c2ccccc2N1	–	–	–	–	–
CCc1ccc2c(c1)/C(=C/C(=O)c1cccs1)C(=O)N2	0.8	–	0.8	1.7	6.5
COc1ccc(C(=O)OCC(=O)c2cc(OC)ccc2OC)c(OC)c1	0.8	–	0.6	–	–
Cc1c(C#N)c(N=CN(C)C)c(C(=O)c2ccc(Br)cc2)n1-c1ccccc1	–	–	–	–	–
CCN1C(=O)/C(=C/N(C(C)=O)c2ccccc2)N(c2ccccc2)C1=S	–	–	–	16.1	–
CCCCn1nc2cc(C(=O)NCc3ccccc3)ccc2c1OCC	–	·	–	·	·
CCOC(=O)C1CCN(C(=O)c2ccccc2NS(=O)(=O)c2ccc(F)cc2)CC1	–	·	–	·	·
CNC(=S)N/N=C/c1cn(CCOc2ccc(OC)cc2)c2ccccc12	–	·	–	·	·
CC1=C(C#N)C(NC(=O)c2ccc(Cl)cc2)(C(F)(F)F)C(=O)N1 (centres undefined)	–	·	–	·	·
Cc1cc2cc(CNC(=O)c3ccc(C)c([N+](=O)[O-])c3)ccc2[nH]1	–	·	–	·	·
COc1cc(/C=N/N=C(/N)c2nonc2N)cc(Br)c1OCc1cccc(C)c1	–	29.6	–	–	–
O=C(Nc1ccccc1C(=O)Nc1ccc2c(c1)OCO2)c1ccco1	–	–	–	34.4	–
